From ChEMBL document CHEMBL4613214, “In Vitro Activation of Cytochrome P450 46A1 (CYP46A1) by Efavirenz-Related Compounds” (J Med Chem, 2020)
The source made the active and inactive calls. No cut-off for these calls is given here.

What was measured:
[1] = tested on: Cholesterol 24-hydroxylase (Homo sapiens), Q9Y6A2 [UNDEFINED MUTATION]; experiment: Activation of recombinant human C-terminal 4His-tagged CYP46A1 delta(2 to 50) mutant expressed in Escherichia coli using cholesterol as substrate measured after 30 mins in presence of cytochrome P450 oxidoreductase by gas chromatography-mass spectrometry
Summary of the method: (§1)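 Concentration-dependence curves with test compound at 0–100 μM (2% final methanol). Enzyme: 0.5 μM Δ(2-50)CYP46A1 plus 1.0 μM P450 oxidoreductase. Buffer: KPi pH 7.2, 100 mM NaCl, dilauroylphosphatidylcholine, 40 μM cholesterol, catalase, NADPH-regenerating system. Run 30 min at 37 °C. 24-Hydroxycholesterol quantified by GC-MS with a deuterated internal standard, expressed as nmol/nmol P450/min; mean ± SD, three experiments.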

[2] = biological target: T1, Cholesterol 24-hydroxylase (Homo sapiens, UniProt Q9Y6A2); experiment: Inhibition of recombinant human C-terminal 4His-tagged CYP46A1 delta(2 to 50) mutant expressed in Escherichia coli at 60 to 100 uM using cholesterol as substrate measured after 30 mins in presence of cytochrome P450 oxidoreductase by gas chromatography-mass spectrometry; format: ADME; details: 0.5 h; summary of the method: as §1
[3] = tested on: Cholesterol 24-hydroxylase (Homo sapiens), Q9Y6A2 [UNDEFINED MUTATION]; experiment: Activation of recombinant human C-terminal 4His-tagged CYP46A1 delta(2 to 50) mutant expressed in Escherichia coli at 20 uM using cholesterol as substrate measured after 30 mins in presence of cytochrome P450 oxidoreductase by gas chromatography-mass spectrometry relative to control
Summary of the method: (§2)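 Fixed 20 μM test compound (final, 2% methanol) with 0.5 μM purified Δ(2-50)CYP46A1 (wild type or mutant) and 1.0 μM rat P450 oxidoreductase. Buffer: 50 mM KPi pH 7.2, 100 mM NaCl, 40 μg/mL dilauroylphosphatidylcholine, 40 μM cholesterol, catalase, NADPH-regenerating system. Run 30 min at 37 °C. 24-Hydroxycholesterol measured by GC-MS against a deuterated internal standard. Fold activation over no-activator control; mean ± SD, three independent experiments.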

[4] = tested on: Cholesterol 24-hydroxylase (Homo sapiens), Q9Y6A2 [UNDEFINED MUTATION]; experiment: Activation of recombinant human C-terminal 4His-tagged CYP46A1 delta(2 to 50) mutant expressed in Escherichia coli at 20 uM using cholesterol as substrate measured after 30 mins in presence of cytochrome P450 oxidoreductase and L-Glu by gas chromatography-mass spectrometry relative to control
Summary of the method: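 Co-incubation of 100 μM L-Glu with 20 μM test compound, 0.5 μM Δ(2-50)CYP46A1 and 1.0 μM P450 oxidoreductase. Buffer: 50 mM KPi pH 7.2, 100 mM NaCl, phospholipid, 40 μM cholesterol, NADPH-regenerating system. Run 30 min at 37 °C. 24-Hydroxycholesterol measured by GC-MS with a deuterated internal standard. Fold activation relative to control; mean ± SD of three experiments.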

[5] = species on record: Homo sapiens; experiment: Activation of recombinant human C-terminal 4His-tagged CYP46A1 delta(2 to 50) R415A mutant expressed in Escherichia coli at 20 uM using cholesterol as substrate measured after 30 mins in presence of cytochrome P450 oxidoreductase by gas chromatography-mass spectrometry; summary of the method: as §2
[6] = species on record: Homo sapiens; experiment: Activation of recombinant human C-terminal 4His-tagged CYP46A1 delta(2 to 50) F405A mutant expressed in Escherichia coli at 20 uM using cholesterol as substrate measured after 30 mins in presence of cytochrome P450 oxidoreductase by gas chromatography-mass spectrometry; summary of the method: as §2
[7] = species on record: Homo sapiens; experiment: Activation of recombinant human C-terminal 4His-tagged CYP46A1 delta(2 to 50) K358A mutant expressed in Escherichia coli at 20 uM using cholesterol as substrate measured after 30 mins in presence of cytochrome P450 oxidoreductase by gas chromatography-mass spectrometry; summary of the method: as §2
[8] = species on record: Homo sapiens; experiment: Activation of recombinant human C-terminal 4His-tagged CYP46A1 delta(2 to 50) F416A mutant expressed in Escherichia coli at 20 uM using cholesterol as substrate measured after 30 mins in presence of cytochrome P450 oxidoreductase by gas chromatography-mass spectrometry; summary of the method: as §2
[9] = species on record: Homo sapiens; experiment: Activation of recombinant human C-terminal 4His-tagged CYP46A1 delta(2 to 50) Y427A mutant expressed in Escherichia coli at 20 uM using cholesterol as substrate measured after 30 mins in presence of cytochrome P450 oxidoreductase by gas chromatography-mass spectrometry; summary of the method: as §2
[10] = species on record: Homo sapiens; experiment: Activation of recombinant human C-terminal 4His-tagged CYP46A1 delta(2 to 50) K358R mutant expressed in Escherichia coli at 20 uM using cholesterol as substrate measured after 30 mins in presence of cytochrome P450 oxidoreductase by gas chromatography-mass spectrometry; summary of the method: as §2
[11] = species on record: Homo sapiens; experiment: Activation of recombinant human C-terminal 4His-tagged CYP46A1 delta(2 to 50) K358L mutant expressed in Escherichia coli at 20 uM using cholesterol as substrate measured after 30 mins in presence of cytochrome P450 oxidoreductase by gas chromatography-mass spectrometry; summary of the method: as §2
[12] = species on record: Homo sapiens; experiment: Activation of recombinant human C-terminal 4His-tagged CYP46A1 delta(2 to 50) Y427F mutant expressed in Escherichia coli at 20 uM using cholesterol as substrate measured after 30 mins in presence of cytochrome P450 oxidoreductase by gas chromatography-mass spectrometry; summary of the method: as §2
[13] = tested on: Cholesterol 24-hydroxylase (Homo sapiens), Q9Y6A2 [UNDEFINED MUTATION]; experiment: Binding affinity to recombinant human C-terminal 4His-tagged CYP46A1 delta(2 to 50) mutant expressed in Escherichia coli at 15 to 30 uM in absence of substrate by UV-spectrophotometric method
Summary of the method: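 Stopped-flow rapid-scanning spectrophotometry at 23 °C. Substrate-free CYP46A1 (4 μM, in 50 mM KPi pH 7.2 with 100 mM NaCl) was mixed with an equal volume of compound in the same buffer. Spectra were collected over 330–570 nm, and binding rates (kobserved) were fitted.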

[14] = tested on: Cholesterol 24-hydroxylase (Homo sapiens), Q9Y6A2 [UNDEFINED MUTATION]; experiment: Binding affinity to recombinant human C-terminal 4His-tagged CYP46A1 delta(2 to 50) mutant expressed in Escherichia coli at 2 uM in presence of substrate by UV-spectrophotometric method
Summary of the method: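 Stopped-flow rapid-scanning spectrophotometry at 23 °C in 50 mM KPi pH 7.2 with 100 mM NaCl. A premixed 4 μM CYP46A1·4 μM cholesterol complex was mixed with compound, and spectral changes were followed over 330–570 nm.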

[15] = biological target: T1, Cholesterol 24-hydroxylase; experiment: Binding affinity to recombinant human C-terminal 4His-tagged CYP46A1 delta(2 to 50) mutant expressed in Escherichia coli in absence of substrate at 24 degC by stopped-flow spectrophotometric method
[16] = tested on: Cholesterol 24-hydroxylase (Homo sapiens), Q9Y6A2 [UNDEFINED MUTATION]; experiment: Binding affinity to substrate bound recombinant human C-terminal 4His-tagged CYP46A1 delta(2 to 50) mutant expressed in Escherichia coli assessed as Koff rate of cholesterol by stopped-flow spectrophotometric method
Summary of the method: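 Release rate was measured by stopped-flow chase at 23 °C. A prebound complex (4 μM CYP46A1 plus 4 μM cholesterol, 50 mM KPi pH 7.2, 100 mM NaCl) was mixed with excess clotrimazole (40 μM). The rise in Δ(A437−A416) was followed, and 8–12 traces were averaged and fitted. Values are mean ± SD of three independent experiments.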

[17] = tested on: Cholesterol 24-hydroxylase (Homo sapiens), Q9Y6A2 [UNDEFINED MUTATION]; experiment: Binding affinity to substrate free recombinant human C-terminal 4His-tagged CYP46A1 delta(2 to 50) mutant expressed in Escherichia coli assessed as Kon rate of cholesterol by stopped-flow spectrophotometric method
[18] = biological target: T1, Cholesterol 24-hydroxylase; experiment: Inhibition of recombinant human C-terminal 4His-tagged CYP46A1 delta(2 to 50) mutant expressed in Escherichia coli at up to 100 uM using cholesterol as substrate measured after 30 mins in presence of cytochrome P450 oxidoreductase by gas chromatography-mass spectrometry; format: ADME; details: 0.5 h; summary of the method: as §1

Chain of Cholesterol 24-hydroxylase (Homo sapiens), Q9Y6A2 [UNDEFINED MUTATION] (Q9Y6A2 whole entry, looked up, stated change not applied): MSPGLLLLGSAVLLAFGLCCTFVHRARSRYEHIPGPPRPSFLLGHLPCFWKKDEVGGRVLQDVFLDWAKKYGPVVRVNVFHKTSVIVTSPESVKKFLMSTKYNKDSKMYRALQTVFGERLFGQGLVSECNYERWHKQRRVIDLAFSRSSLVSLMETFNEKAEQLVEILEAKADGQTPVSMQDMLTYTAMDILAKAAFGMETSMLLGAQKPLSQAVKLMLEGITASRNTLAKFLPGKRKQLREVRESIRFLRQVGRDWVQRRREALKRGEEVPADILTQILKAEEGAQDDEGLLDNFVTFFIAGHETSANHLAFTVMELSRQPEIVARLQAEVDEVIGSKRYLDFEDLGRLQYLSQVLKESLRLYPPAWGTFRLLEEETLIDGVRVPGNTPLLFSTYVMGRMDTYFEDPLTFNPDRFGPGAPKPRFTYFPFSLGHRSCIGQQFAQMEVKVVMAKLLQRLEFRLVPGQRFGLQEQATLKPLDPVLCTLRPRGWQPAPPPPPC
T1 sequence (Q9Y6A2 whole entry, looked up, stated change not applied): as above

Activity [1]	inhibition (INH) [2]	fold change (FC) [3]	fold change (FC) [4]	Activity [5]	Activity [6]	Activity [7]	Activity [8]	Activity [9]	Activity [10]	Activity [11]	Activity [12]	Activity [13]	Activity [14]	Kd [15]	K [16]	K [17]	inhibition (INH) [18]	Activity [4]	SMILES
Dose-dependent effect	Not Active	–	–	–	–	–	–	–	–	–	–	–	–	–	–	–	–	–	O=C1Nc2c(O)cc(Cl)cc2C(C#CC2CC2)(C(F)(F)F)O1 (racemic)
–	–	6.1	4.8	inactive	inactive	Active	Active	Active	Active	Active	Active	inactive	inactive	5 µM	3.6 s⁻¹	0.7 ×10⁶ /M/s	–	–	O=C1Nc2c(O)cc(Cl)cc2C(C#CC2(O)CC2)(C(F)(F)F)O1 (racemic)
Dose-dependent effect	Not Active	3.9	4.6	Active	Active	inactive	inactive	inactive	inactive	inactive	inactive	–	–	–	–	–	–	–	O=C1CC(C#CC2CC2)(C(F)(F)F)c2cc(Cl)ccc2N1 (racemic)
Dose-dependent effect	Not Active	5.8	6.8	Active	Active	Active	Active	Active	Active	Active	Active	–	–	–	–	–	–	–	O=C1Nc2cc(O)c(Cl)cc2C(C#CC2CC2)(C(F)(F)F)O1 (racemic)
Dose-dependent effect	–	2.5	–	inactive	inactive	Active	Active	Active	Active	Active	Active	–	–	–	–	–	Not Active	inactive	FC(F)(F)[C@@]1(C#CC2CC2)OCNc2ccc(Cl)cc21
Dose-dependent effect	Not Active	6.2	7.4	Active	Active	Active	Active	Active	Active	Active	Active	–	–	–	–	–	–	–	O=C1Nc2c(O)cc(Cl)cc2[C@@](C#CC2CC2)(C(F)(F)F)O1
Dose-dependent effect	Not Active	3.1	3.7	Active	Active	inactive	inactive	inactive	inactive	inactive	inactive	–	–	–	–	–	–	–	CCCC#CC1(C(F)(F)F)OC(=O)Nc2ccc(Cl)cc21 (racemic)
–	Active	–	–	Active	Active	inactive	inactive	inactive	inactive	inactive	–	–	–	–	–	–	–	–	O=C1Nc2ccc(Cl)cc2[C@@](C#CC2CC2)(C(F)(F)F)O1 [EFAVIRENZ]
–	–	1.9	2.8	Active	Active	Active	Active	Active	Active	Active	Active	–	–	–	–	–	Not Active	–	O=C1Cc2ccc(Cl)cc2C(C#CC2CC2)(C(F)(F)F)O1 (racemic)
Dose-dependent effect	Not Active	2.6	–	inactive	inactive	Active	Active	Active	Active	Active	Active	–	–	–	–	–	–	inactive	CC1Nc2ccc(Cl)cc2C(C#CC2CC2)(C(F)(F)F)O1 (racemic)
